From article PMC9979266 (Acta Pharmaceutica Sinica. B, 2022)

Legend:
NIH3T3 cells = assay: MTT cell cytotoxicity assay, NIH3T3; type: cell-based, murine; conditions: 10–160 μmol/L, 24 h, n = 3
[1] = system: TGF-β1-induced A549 cells; assay: Marker expression; type: cell-based, human; conditions: n = 3; for miR-23b-5p expression after inhibitor treatment: 10 μmol/L pretreatment, qPCR
Summary of the method: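 A549 in RPMI 1640 + 10% FBS, plated 24 h, serum-starved overnight. Three pathway inhibitors at 10 μmol/L added 30 min before TGF-β1 (5 ng/mL) plus test peptide. Harvest: RNA/protein at 48 h, phosphoproteins at 1 h. Western: 30 μg protein, 10% SDS-PAGE, ECL, GAPDH-normalised. qPCR: 2−ΔΔCt with GAPDH (mRNA) or U6 (miRNA) reference. At least three independent replicates, mean ± SD.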

Row | Compound | Cytotoxicity against NIH3T3 cells (NIH3T3 cells) | miR-23b-5p expression after inhibitor treatment [1] | AQP5 expression after inhibitor pretreatment ([1]; 10 μmol/L, 30 min pretreatment, Western blot)
1 | DHNAPQIR-NH2 [DR4dA] | no toxicity |  | 
2 | C[S+]([O-])c1ccc(-c2nc(-c3ccncc3)c(-c3ccc(F)cc3)[nH]2)cc1 (stereo not drawn) [SB203580] |  | reduced | 
3 | DHANPQIR-NH2 [DR3dA] | no toxicity |  | 
4 | COc1cccc(-c2cc(=O)c3ccccc3o2)c1N [PD98059] |  | reduced | elevated
5 | DHAAPQIR-NH2 [DR3d4dA] | no toxicity |  | 
